Measured values taken from paper PMC7987787 (Nuclear medicine and biology, 2021).
Values joined by “and” are separate entries in the source; they are usually repeats but may differ in a detail not shown here. Equal values may be shown once. Read-outs that look alike come from different tables or passages of the source.

What was measured:
[1] = system: PC-3 PIP and PC-3 flu xenografts; conditions: SCID mice
[2] = system: PSMA+ PC-3 PIP xenografts; conditions: cited from earlier work
[3] = Phase II trial, 3 months after treatment; cited from earlier work
PSMA = PSMA (Homo sapiens, UniProt Q04609); experiment: PSMA inhibition assay; assay type: biochemical
Outline: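 LNCaP cell extract as enzyme source, incubated with the inhibitor at various amounts plus 4 μM NAAG for 120 min. Glutamate released was detected with Amplex Red glutamic acid working solution over 60 min, fluorescence ex 530/em 560 nm. […] Triplicate; known PSMA inhibitor as positive control.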

Sequence of PSMA (Q04609 whole entry): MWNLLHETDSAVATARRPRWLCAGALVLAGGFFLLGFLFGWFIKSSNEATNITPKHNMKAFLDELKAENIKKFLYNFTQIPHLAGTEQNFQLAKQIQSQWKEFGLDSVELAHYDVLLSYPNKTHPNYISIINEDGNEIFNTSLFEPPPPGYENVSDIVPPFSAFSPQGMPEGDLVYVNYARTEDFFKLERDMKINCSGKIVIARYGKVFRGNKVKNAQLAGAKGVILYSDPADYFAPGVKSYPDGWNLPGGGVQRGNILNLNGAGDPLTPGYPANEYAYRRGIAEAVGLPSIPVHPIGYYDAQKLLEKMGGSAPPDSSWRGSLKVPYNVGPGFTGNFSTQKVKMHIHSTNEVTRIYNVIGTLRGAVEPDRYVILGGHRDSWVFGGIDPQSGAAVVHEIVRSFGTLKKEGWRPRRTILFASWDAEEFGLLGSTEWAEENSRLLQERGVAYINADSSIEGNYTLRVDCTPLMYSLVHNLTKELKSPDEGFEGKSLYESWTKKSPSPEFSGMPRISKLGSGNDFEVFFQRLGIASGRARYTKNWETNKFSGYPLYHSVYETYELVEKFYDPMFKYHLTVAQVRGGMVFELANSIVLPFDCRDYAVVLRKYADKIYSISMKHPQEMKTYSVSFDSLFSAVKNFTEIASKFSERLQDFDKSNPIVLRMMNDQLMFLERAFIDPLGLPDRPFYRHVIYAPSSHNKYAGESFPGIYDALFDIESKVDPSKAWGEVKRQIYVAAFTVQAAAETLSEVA

SMILES: O=C(O)CC[C@H](NC(=O)N[C@@H](CCC(=O)NCCc1ccc([131I])cc1)C(=O)O)C(=O)O [[^131I]HS-549]
- Percent injected dose per gram: Blood ([1]; 1 h): 5.90 ± 1.05 % ID/g
- Percent injected dose per gram: Bone ([1]; 1 h): 0.94 ± 0.36 % ID/g
- Percent injected dose per gram: Brain ([1]; 1 h): 0.26 ± 0.08 % ID/g
- Percent injected dose per gram: Heart ([1]; 1 h): 2.30 ± 0.63 % ID/g
- Percent injected dose per gram: Kidneys ([1]; 1 h): 106 ± 18.9 % ID/g
- Percent injected dose per gram: Lg. Int. ([1]; 1 h): 0.52 ± 0.12 % ID/g
- Percent injected dose per gram: Liver ([1]; 1 h): 21.2± 4.14 % ID/g
- Percent injected dose per gram: Lungs ([1]; 1 h): 4.60 ± 1.09 % ID/g
- Percent injected dose per gram: Muscle ([1]; 1 h): 0.86 ± 0.26 % ID/g
- Percent injected dose per gram: PC-3 PIP ([1]; 1 h): 78.1 ± 19.1 % ID/g
- Percent injected dose per gram: PC-3 flu ([1]; 1 h): 2.21 ± 0.53 % ID/g
- Percent injected dose per gram: Sm. Int. ([1]; 1 h): 1.98 ± 0.30 % ID/g
- Percent injected dose per gram: Spleen ([1]; 1 h): 6.76 ± 3.42 % ID/g
- Percent injected dose per gram: Stomach ([1]; 1 h): 0.92 ± 0.20 % ID/g
- Percent injected dose per gram: Thyroid ([1]; 1 h): 1.17 ± 0.43 % ID/g
- Thyroid uptake ([1]; 1 h): 0.30 ± 0.13 %ID
- Tumor-to-blood ratio (PSMA+ PC3 PIP) ([1]; 1 h): 13.3 ± 2.7
- Tumor-to-kidney ratio (PSMA+ PC3 PIP) ([1]; 1 h): 0.74 ± 0.15
- Liver levels relative to co-administered [211At]HS-549 ([1]; 1 h and 2 h, P < 0.05): 3–6 fold
- Percent injected dose per gram: Blood ([1]; 2 h): 2.92 ± 0.32 % ID/g
- Percent injected dose per gram: Bone ([1]; 2 h): 0.65 ± 0.25 % ID/g
- Percent injected dose per gram: Brain ([1]; 2 h): 0.18 ± 0.02 % ID/g
- Percent injected dose per gram: Heart ([1]; 2 h): 1.14 ± 0.18 % ID/g
- Percent injected dose per gram: Kidneys ([1]; 2 h): 96.6 ± 39.1 % ID/g
- Percent injected dose per gram: Lg. Int. ([1]; 2 h): 1.32 ± 0.25 % ID/g
- Percent injected dose per gram: Liver ([1]; 2 h): 26.0 ± 3.09 % ID/g
- Percent injected dose per gram: Lungs ([1]; 2 h): 2.73 ± 0.66 % ID/g
- Percent injected dose per gram: Muscle ([1]; 2 h): 0.46 ± 0.12 % ID/g
- Percent injected dose per gram: PC-3 PIP ([1]; 2 h): 74.7 ± 13.1 % ID/g
- Percent injected dose per gram: PC-3 flu ([1]; 2 h): 1.51 ± 0.30 % ID/g
- Percent injected dose per gram: Sm. Int. ([1]; 2 h): 2.42 ± 0.40 % ID/g
- Percent injected dose per gram: Spleen ([1]; 2 h): 2.71 ± 0.85 % ID/g
- Percent injected dose per gram: Stomach ([1]; 2 h): 0.47 ± 0.17 % ID/g
- Percent injected dose per gram: Thyroid ([1]; 2 h): 0.69 ± 0.29 % ID/g
- Tumor-to-blood ratio (PSMA+ PC3 PIP) ([1]; 2 h): 26 ± 5.3
- Tumor-to-kidney ratio (PSMA+ PC3 PIP) ([1]; 2 h): 0.87 ± 0.30
- Percent injected dose per gram: Blood ([1]; 21 h): 1.39 ± 0.35 % ID/g
- Percent injected dose per gram: Bone ([1]; 21 h): 0.20 ± 0.05 % ID/g
- Percent injected dose per gram: Brain ([1]; 21 h): 0.08 ± 0.02 % ID/g
- Percent injected dose per gram: Heart ([1]; 21 h): 0.41 ± 0.09 % ID/g
- Percent injected dose per gram: Kidneys ([1]; 21 h): 3.13 ± 1.65 % ID/g
- Percent injected dose per gram: Lg. Int. ([1]; 21 h): 0.63 ± 0.39 % ID/g
- Percent injected dose per gram: Liver ([1]; 21 h): 1.86 ± 0.51 % ID/g
- Percent injected dose per gram: Lungs ([1]; 21 h): 0.87 ± 0.27 % ID/g
- Percent injected dose per gram: Muscle ([1]; 21 h): 0.16 ± 0.04 % ID/g
- Percent injected dose per gram: PC-3 PIP ([1]; 21 h): 22.6 ± 22.1 % ID/g
- Percent injected dose per gram: PC-3 flu ([1]; 21 h): 0.44 ± 0.18 % ID/g
- Percent injected dose per gram: Sm. Int. ([1]; 21 h): 0.37 ± 0.06 % ID/g
- Percent injected dose per gram: Spleen ([1]; 21 h): 0.29 ± 0.12 % ID/g
- Percent injected dose per gram: Stomach ([1]; 21 h): 0.14 ± 0.04 % ID/g
- Percent injected dose per gram: Thyroid ([1]; 21 h): 0.36 ± 0.05 % ID/g
- Thyroid uptake ([1]; 21 h): 0.08 ± 0.01 %ID
- Tumor-to-blood ratio (PSMA+ PC3 PIP) ([1]; 21 h): 18 ± 19
- Tumor-to-kidney ratio (PSMA+ PC3 PIP) ([1]; 21 h): 6.26 ± 4.04

SMILES: O=C(O)CC[C@H](NC(=O)N[C@@H](CCCCNC(=O)c1ccc([211At])cc1)C(=O)O)C(=O)O [[^211At]DCABzL, (((S)-1-carboxy-5-(4-[^211At]astinatobenzamido)pentyl)carbamoyl)-L-glutamic acid]
- Stomach activity level, range over time points ([2]; %ID/organ): 3.8 – 8.2%
- Thyroid radioactivity level, range over time points ([2]; %ID/organ): 0.5–1.3%
- Peak uptake in subcutaneous PC3 PSMA+ PIP xenografts [2]: > 30 % ID/g

SMILES: O=C([O-])CN1CCN(CC(=O)[O-])CCN(CC(=O)NCC2CCC(C(=O)N[C@@H](Cc3ccc4ccccc4c3)C(=O)NCCCC[C@H](NC(=O)N[C@@H](CCC(=O)O)C(=O)O)C(=O)O)CC2)CCN(CC(=O)[O-])CC1.[177Lu+3] (some centres unmarked) [^177Lu-labeled PSMA-617]
- Patients with reductions in tumor volume [3]: about 40%

SMILES: O=C(O)CC[C@H](NC(=O)N[C@@H](CCC(=O)NCCc1ccc(I)cc1)C(=O)O)C(=O)O [HS-549, (((S)-1-Carboxy-4-((4-iodophenethyl)amino)-4-oxobutyl)carbamoyl)-L-glutamic acid]
- IC50 (PSMA): 0.43 nM
- Ki (PSMA): 0.09 nM

SMILES: O=C(O)CC[C@H](NC(=O)N[C@@H](CCC(=O)NCCc1ccc([211At])cc1)C(=O)O)C(=O)O [[^211At]HS-549]
- Percent injected dose per gram: Blood ([1]; 1 h): 5.5 ± 0.8 % ID/g and 5.53 ± 0.84 % ID/g
- Percent injected dose per gram: Bone ([1]; 1 h): 1.49 ± 0.40 % ID/g
- Percent injected dose per gram: Brain ([1]; 1 h): 0.46 ± 0.09 % ID/g
- Percent injected dose per gram: Heart ([1]; 1 h): 4.34 ± 0.96 % ID/g
- Percent injected dose per gram: Kidneys ([1]; 1 h): 46.7 ± 8.2 % ID/g
- Percent injected dose per gram: Lg. Int. ([1]; 1 h): 1.16 ± 0.20 % ID/g
- Percent injected dose per gram: Liver ([1]; 1 h): 7.94 ± 2.15 % ID/g
- Percent injected dose per gram: Lungs ([1]; 1 h): 9.77 ± 1.75 % ID/g
- Percent injected dose per gram: Muscle ([1]; 1 h): 1.11 ± 0.29 % ID/g
- Percent injected dose per gram: PC-3 PIP ([1]; 1 h): 43.2 ± 9.8 % ID/g
- Percent injected dose per gram: PC-3 flu ([1]; 1 h): 3.48 ± 0.53 % ID/g
- Percent injected dose per gram: Sm. Int. ([1]; 1 h): 5.52 ± 1.57 % ID/g
- Percent injected dose per gram: Spleen ([1]; 1 h): 8.79 ± 2.09 % ID/g
- Percent injected dose per gram: Stomach ([1]; 1 h): 7.07 ± 2.24 % ID/g
- Percent injected dose per gram: Thyroid ([1]; 1 h): 3.24 ± 0.56 % ID/g
- Percent injected dose per gram: Blood ([1]; 2 h): 2.8 ± 0.4 % ID/g and 2.87 ± 0.40 % ID/g
- Percent injected dose per gram: Brain ([1]; 2 h): 0.39 ± 0.06 % ID/g
- Percent injected dose per gram: Heart ([1]; 2 h): 3.36 ± 0.59 % ID/g
- Percent injected dose per gram: Kidneys ([1]; 2 h): 40.4 ± 15.5 % ID/g
- Percent injected dose per gram: Lg. Int. ([1]; 2 h): 4.59 ± 0.81 % ID/g
- Percent injected dose per gram: Liver ([1]; 2 h): 4.65 ±1.28 % ID/g
- Percent injected dose per gram: Lungs ([1]; 2 h): 8.24 ± 2.25 % ID/g
- Percent injected dose per gram: Muscle ([1]; 2 h): 0.76 ± 0.18 % ID/g
- Percent injected dose per gram: PC-3 PIP ([1]; 2 h): 42.0 ± 7.16 % ID/g
- Percent injected dose per gram: PC-3 flu ([1]; 2 h): 2.82 ±0.60 % ID/g
- Percent injected dose per gram: Sm. Int. ([1]; 2 h): 3.81 ± 1.24 % ID/g
- Percent injected dose per gram: Spleen ([1]; 2 h): 6.13 ± 1.59 % ID/g
- Percent injected dose per gram: Stomach ([1]; 2 h): 14.3 ± 3.2 % ID/g
- Percent injected dose per gram: Thyroid ([1]; 2 h): 4.11 ± 2.00 % ID/g
- Percent injected dose per gram: Blood ([1]; 21 h): 0.92 ± 0.15 % ID/g
- Percent injected dose per gram: Bone ([1]; 21 h): 0.60 ± 0.17 % ID/g
- Percent injected dose per gram: Brain ([1]; 21 h): 0.17 ± 0.03 % ID/g
- Percent injected dose per gram: Kidneys ([1]; 21 h): 2.60 ± 0.77 % ID/g
- Percent injected dose per gram: Lg. Int. ([1]; 21 h): 0.93 ± 0.41 % ID/g
- Percent injected dose per gram: Liver ([1]; 21 h): 0.89 ± 0.13 % ID/g
- Percent injected dose per gram: Lungs ([1]; 21 h): 4.3 ± 0.7 % ID/g and 4.26 ± 0.72 % ID/g
- Percent injected dose per gram: Muscle ([1]; 21 h): 0.29 ± 0.09 % ID/g
- Percent injected dose per gram: PC-3 PIP ([1]; 21 h): 10.6 ± 9.91 % ID/g
- Percent injected dose per gram: Sm. Int. ([1]; 21 h): 1.28 ± 0.30 % ID/g
- Percent injected dose per gram: Spleen ([1]; 21 h): 2.31 ± 0.67 % ID/g
- Percent injected dose per gram: Stomach ([1]; 21 h): 12.6 ± 6.20 % ID/g
- Percent injected dose per gram: Thyroid ([1]; 21 h): 3.78 ± 0.63 % ID/g
- Stomach activity level, range over time points ([1]; %ID/organ): 3.2 −8.7 %ID
- Thyroid radioactivity level, range over time points ([1]; %ID/organ, all time points): 0.8–0.9 %ID
